We go through 6 compounds from ChEMBL document CHEMBL1124692, “Synthesis of a tritium-labeled indolidan analogue and its use as a radioligand for phosphodiesterase-inhibitor cardiotonic binding sites” (J Med Chem, 1989).

Assay [1] in a line: (§1) Displacement [3H]LY-186,126 from phosphodiesterase 4 of myocardial vesicles. It is filed as tissue-based, Canis lupus familiaris, Myocardium. The method in brief: (§2)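 Canine ventricular myocardial vesicles (mixed sarcolemmal and SR; stored at –80 °C), about 100 μg protein, incubated 60 min at 25 °C in 50 mM Tris-Cl pH 7.4, 5 mM MgCl2, 0.01% BSA with 10 nM [3H]-LY186126 (79.2 Ci/mmol). Competitors in DMSO were tested at 0.003–100 μM in half-log steps. Samples were filtered on GF/C and washed with cold phosphate. Specific binding is the part displaced by 100 μM indolidan. Run in triplicate; Ki from nonlinear least-squares fits.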

The target in assay [2] is T1, Phosphodiesterase 4 (Homo sapiens, UniProt P27815+Q08499+Q07343+Q08493). The assay can be described thus: Inhibition of sarcoplasmic reticulum Phosphodiesterase 4. It is filed as protein assay, Canis lupus familiaris.
Assay [3] deals with T1, Phosphodiesterase 4. The assay can be described thus: Binding affinity for sarcoplasmic reticulum phosphodiesterase 4 of canine ventricle. It is filed as protein assay, Canis lupus familiaris. As to conditions: target entry is the homologue from another species.
The target in assay [4] is T1, Phosphodiesterase 4. The assay can be described thus: Binding affinity for Phosphodiesterase 4 of canine myocardial vesicles. The class given is protein assay, Canis lupus familiaris. As to conditions: target entry is the homologue from another species. In short, it runs like this:
as §2

For assay [5], the target named is T1, Phosphodiesterase 4. The assay is described as §1. It is filed as tissue-based, Canis lupus familiaris, Myocardium. In short, it runs like this: as §2

In turn, `O=C1CCC(c2ccc3c(c2)CCC(=O)N3)=NN1` showed a Ki in assay [1] of 2.5 nM.

On to `CC1CC(=O)NN=C1c1ccc2c(c1)C(C)(C)C(=O)N2C` (centres undefined), for which the IC50 in assay [2] was determined as 120 nM. In addition, the results for the Kd in assay [3] and in assay [4] were 3.9 nM and 4.1 nM, respectively.

As to `CN1N=C(c2ccc3c(c2)CC(=O)N3)CCC1=O`, in assay [5], the Ki turned out to be 61400 nM. Compound `CC1CC(=O)NN=C1c1ccc2c(c1)C(C)(C)C(=O)N2` (centres undefined) returned a Ki in assay [5] of 0.54 nM. Turning to `CN1C(=O)C(C)(C)c2cc(C3=NNC(=O)CC3)ccc21`, in assay [2], the IC50 is recorded as 760 nM.

Turning to `CC1(C)C(=O)Nc2ccc(C3=NNC(=O)CC3)cc21` [INDOLIDAN], the IC50 in assay [2] is 150 nM. Besides, the inhibition constant Ki in assay [5] came to 5.4 nM.
